Reference: ChEMBL document CHEMBL1157562, “Piperazinyl glutamate pyridines as potent orally bioavailable P2Y12 antagonists for inhibition of platelet aggregation” (J Med Chem, 2010)

Legend:
[1] = Antiplatelet aggregation activity against adenosine diphosphate-induced human platelet rich plasma assessed as inhibition of platelet aggregation by turbidimetric method; assay type: functional; conditions: Homo sapiens, Platelet, Plasma
Method in brief: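 Human PRP, prepared by two-step centrifugation and adjusted to 330 000 platelets/μL with PPP. Compound was preincubated 5 min at 37 °C in 0.5% DMSO, then 20 μM ADP was added. OD626 was read kinetically for 15 min at 37 °C with mixing between reads.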

P2Y purinoceptor 12 = P2Y purinoceptor 12 (Homo sapiens, UniProt Q9H244); experiment: Displacement of [33P]ADP from human recombinant P2Y12 receptor expressed in CHO cells; assay type: cell-based
Sequence of P2Y purinoceptor 12 (Q9H244 whole entry): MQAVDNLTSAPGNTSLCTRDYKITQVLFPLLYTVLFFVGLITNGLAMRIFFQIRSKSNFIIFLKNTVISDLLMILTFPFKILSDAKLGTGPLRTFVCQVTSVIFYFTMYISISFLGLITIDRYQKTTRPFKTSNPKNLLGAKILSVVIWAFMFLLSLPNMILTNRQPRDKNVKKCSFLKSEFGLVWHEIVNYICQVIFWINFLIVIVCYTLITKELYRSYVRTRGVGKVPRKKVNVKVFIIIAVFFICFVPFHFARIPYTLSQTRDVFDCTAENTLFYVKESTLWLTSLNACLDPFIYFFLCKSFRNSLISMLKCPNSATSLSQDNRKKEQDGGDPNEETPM
Method in brief: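 Washed membranes from CHO cells expressing synthetic human P2Y12, incubated 1 h at room temperature with 0.2 nM 33P-MeSADP in 50 mM Tris/100 mM NaCl/1 mM EDTA. Compound was tested as a 7-point 3-fold series in triplicate. Nonspecific binding was defined with 300 nM 2-MeSADP, followed by filtration.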

| SMILES | IC50 [1] | Ki (P2Y purinoceptor 12) |
| --- | --- | --- |
| O=C(O)CC[C@H](NC(=O)c1cccc(-c2ccccc2)n1)C(=O)N1CCN(C(=O)OCC(F)(F)F)CC1 | > 100 µM | 94 nM |
| CCCCCOC(=O)N1CCN(C(=O)[C@H](CCC(=O)O)NC(=O)c2cc(NC(=O)NC(C)C)cc(-c3ccccc3)n2)CC1 | > 10 µM | 2.7 nM |
| O=C(O)CC[C@H](NC(=O)c1cccc(-c2ccccc2)n1)C(=O)N1CCN(C(=O)OCCCC(F)(F)F)CC1 | 70 µM | 18 nM |
| O=C(O)CC[C@H](NC(=O)c1cccc(-c2ccccc2)n1)C(=O)N1CCN(C(=O)OCc2ccccc2)CC1 | > 100 µM | 196 nM |
| Cc1cccc(N2CCN(C(=O)[C@H](CCC(=O)O)NC(=O)c3cc(-c4ccccc4)cc(-c4ccccc4)n3)CC2)c1 | > 100 µM | 150 nM |
| CCCCCOC(=O)N1CCN(C(=O)[C@H](CCC(=O)O)NC(=O)c2cc(NC(=O)CNC)cc(-c3ccccc3)n2)CC1 | > 10 µM | 5.7 nM |
| CC(C)C(=O)N1CCN(C(=O)[C@H](CCC(=O)O)NC(=O)c2cccc(-c3ccccc3)n2)CC1 | > 100 µM | > 3590 nM |
| CCOC(=O)N1CCN(C(=O)[C@H](CCC(=O)O)NC(=O)c2cc(-c3ccccc3)cc(-c3ccccc3)c2)CC1 | > 100 µM | 373 nM |
| O=C(O)CC[C@H](NC(=O)c1cccc(-c2ccccc2)n1)C(=O)N1CCN(C(=O)Nc2ccccc2)CC1 | > 100 µM | 842 nM |
| CCCCC(=O)N1CCN(C(=O)[C@H](CCC(=O)O)NC(=O)c2cccc(-c3ccccc3)n2)CC1 | > 100 µM | 1430 nM |
| CCCN(CCC)c1cc(C(=O)N[C@@H](CCC(=O)O)C(=O)N2CCN(C(=O)OCC)CC2)nc(-c2ccccc2)c1 | > 100 µM | 45 nM |
| Cc1cccc(N2CCN(C(=O)[C@H](CCC(=O)O)NC(=O)c3cc(-c4ccccc4)cc(-c4ccccc4)c3)CC2)c1 | > 100 µM | 1430 nM |
| CCCCCOC(=O)N1CCN(C(=O)[C@H](CCC(=O)O)NC(=O)c2cc(NC(=O)OCCOC)cc(-c3ccccc3)n2)CC1 | > 10 µM | 1.4 nM |
| CCCCS(=O)(=O)N1CCN(C(=O)[C@H](CCC(=O)O)NC(=O)c2cccc(-c3ccccc3)n2)CC1 | > 100 µM | > 3590 nM |
| CCCNC(=O)N1CCN(C(=O)[C@H](CCC(=O)O)NC(=O)c2cccc(-c3ccccc3)n2)CC1 | > 100 µM | 277 nM |
| O=C(O)CC[C@H](NC(=O)c1cccc(-c2ccccc2)n1)C(=O)N1CCN(C(=O)OCC2CCCC2)CC1 | 82 µM | 46 nM |
| CCCCCOC(=O)N1CCN(C(=O)[C@H](CCC(=O)O)NC(=O)c2cc(NC(=O)N3CCCCC3)cc(-c3ccccc3)n2)CC1 | > 10 µM | 5.8 nM |
| CCOC(=O)N1CCN(C(=O)[C@H](CCC(=O)O)NC(=O)c2cc(-c3ccccc3)ccn2)CC1 | > 100 µM | > 5700 nM |
| CC(C)(C)CCOC(=O)N1CCN(C(=O)[C@H](CCC(=O)O)NC(=O)c2cccc(-c3ccccc3)n2)CC1 | > 100 µM | 42 nM |
| CCCCOC(=O)N1CCN(C(=O)[C@H](CCC(=O)O)NC(=O)c2cc(N(C)CCOC)cc(-c3ccccc3)n2)CC1 | > 100 µM | 4 nM |
| CCCCCOC(=O)N1CCN(C(=O)[C@H](CCC(=O)O)NC(=O)c2cc(NC(=O)C3CCOCC3)cc(-c3ccccc3)n2)CC1 | > 10 µM | 8.5 nM |
| CCOC(=O)N1CCN(C(=O)[C@H](CCC(=O)O)NC(=O)c2cc(-c3ccccc3)nc(-c3ccccc3)c2)CC1 | > 50 µM | 484 nM |
| CCCS(=O)(=O)N1CCN(C(=O)[C@H](CCC(=O)O)NC(=O)c2cccc(-c3ccccc3)n2)CC1 | > 100 µM | > 3590 nM |
| C#CCCOC(=O)N1CCN(C(=O)[C@H](CCC(=O)O)NC(=O)c2cccc(-c3ccccc3)n2)CC1 | > 100 µM | 79 nM |
| CCOC(=O)N1CCN(C(=O)[C@H](CCC(=O)O)NC(=O)c2cc(-c3ccccc3)cc(-c3ccccc3)n2)CC1 | 76 µM | 15 nM |
| CCCCNC(=S)N1CCN(C(=O)[C@H](CCC(=O)O)NC(=O)c2cccc(-c3ccccc3)n2)CC1 | 56 µM | 8 nM |
| CCCCCOC(=O)N1CCN(C(=O)[C@H](CCC(=O)O)NC(=O)c2cc(CCCCCO)cc(-c3ccccc3)n2)CC1 | > 10 µM | 2.8 nM |
| CC(C)CCOC(=O)N1CCN(C(=O)[C@H](CCC(=O)O)NC(=O)c2cccc(-c3ccccc3)n2)CC1 | 88 µM | 33 nM |
| CCOC(=O)N1CCN(C(=O)[C@H](CCC(=O)O)NC(=O)c2cccc(-c3ccccc3)c2)CC1 | > 100 µM | 3640 nM |
| Cc1cccc(N2CCN(C(=O)[C@H](CCC(=O)O)NC(=O)c3cccc(-c4ccccc4)c3)CC2)c1 | > 100 µM | 1310 nM |

More lines, now with the values ahead:

| IC50 [1] | Ki (P2Y purinoceptor 12) | SMILES |
| --- | --- | --- |
| > 50 µM | 733 nM | CCOC(=O)N1CCN(C(=O)CNC(=O)c2cc(-c3ccccc3)cc(-c3ccccc3)n2)CC1 |
| > 100 µM | > 3800 nM | CCCN1CCN(C(=O)[C@H](CCC(=O)O)NC(=O)c2cccc(-c3ccccc3)n2)CC1 |
| > 100 µM | 15 nM | O=C(O)CC[C@H](NC(=O)c1cccc(-c2ccccc2)n1)C(=O)N1CCN(C(=O)OCCC2CC2)CC1 |
| > 100 µM | > 2710 nM | CCCCCCN1CCN(C(=O)[C@H](CCC(=O)O)NC(=O)c2cccc(-c3ccccc3)n2)CC1 |
| > 100 µM | > 3590 nM | CC(=O)N1CCN(C(=O)[C@H](CCC(=O)O)NC(=O)c2cccc(-c3ccccc3)n2)CC1 |
| > 100 µM | > 5680 nM | CC(C)(C)OC(=O)CC[C@H](NC(=O)c1cccc(-c2ccccc2)n1)C(=O)N1CCNCC1 |
| > 100 µM | > 3590 nM | CCS(=O)(=O)N1CCN(C(=O)[C@H](CCC(=O)O)NC(=O)c2cccc(-c3ccccc3)n2)CC1 |
| 74 µM | 1190 nM | CCOC(=O)N1CCN(C(=O)[C@H](CCC(=O)O)NC(=O)c2nccc(-c3ccccc3)n2)CC1 |
| > 100 µM | > 3590 nM | CCCCCS(=O)(=O)N1CCN(C(=O)[C@H](CCC(=O)O)NC(=O)c2cccc(-c3ccccc3)n2)CC1 |
| > 100 µM | 613 nM | CCCCNC(=O)N1CCN(C(=O)[C@H](CCC(=O)O)NC(=O)c2cccc(-c3ccccc3)n2)CC1 |
| > 100 µM | > 3590 nM | COCC(=O)N1CCN(C(=O)[C@H](CCC(=O)O)NC(=O)c2cccc(-c3ccccc3)n2)CC1 |
| > 100 µM | 47 nM | O=C(O)CC[C@H](NC(=O)c1cccc(-c2ccccc2)n1)C(=O)N1CCN(C(=O)OC2CCCC2)CC1 |
| > 10 µM | 8.6 nM | CCCCCOC(=O)N1CCN(C(=O)[C@H](CCC(=O)O)NC(=O)c2cc(CC3CCCCC3)cc(-c3ccccc3)n2)CC1 |
| 42 µM | 6 nM | CCCCCNC(=S)N1CCN(C(=O)[C@H](CCC(=O)O)NC(=O)c2cccc(-c3ccccc3)n2)CC1 |
| > 100 µM | 54 nM | CCCCCCNC(=O)N1CCN(C(=O)[C@H](CCC(=O)O)NC(=O)c2cccc(-c3ccccc3)n2)CC1 |
| > 100 µM | 356 nM | CCOC(=O)N1CCN(C(=O)[C@H](CCC(=O)O)NC(=O)c2cc(-c3ccccc3)nc(-c3ccccc3)n2)CC1 |
| > 10 µM | 3 nM | CCCCCOC(=O)N1CCN(C(=O)[C@H](CCC(=O)O)NC(=O)c2cc(NC(=O)CN3CCOCC3)cc(-c3ccccc3)n2)CC1 |
| > 100 µM | 280 nM | CC(C)OC(=O)N1CCN(C(=O)[C@H](CCC(=O)O)NC(=O)c2cccc(-c3ccccc3)n2)CC1 |
